System: Fibroblast
Experiment: Multiplex assay against human fibroblast
Type: toxicity, cell-based
Procedure, shortened: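 Per cents of healthy-nucleus cells form the tubulin, mitochondrial-mass and membrane-permeability phenotype values. Live cells were stained at seeding with Hoechst33342, BioTracker Green Microtubule Cytoskeleton Dye, MitoTracker Red and Annexin V Alexa Fluor 680. After compound addition they were imaged on a CQ1 microscope at 37°C and 5% CO2, and CellPathfinder machine-learning gating split them into Hoechst high-intensity objects or normal cells, normal cells into healthy, pyknosed or fragmented nuclei, and pyknosed cells into mitotic or apoptotic.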

[1] = 12 h, 1 µM, compound concentration 1 uM, replicate 1
[2] = 12 h, 1 µM, compound concentration 1 uM, replicate 2
[3] = 12 h, 10 µM, compound concentration 10 uM, replicate 1
[4] = 12 h, 10 µM, compound concentration 10 uM, replicate 2
[5] = 24 h, 1 µM, compound concentration 1 uM, replicate 1
[6] = 24 h, 1 µM, compound concentration 1 uM, replicate 2
[7] = 24 h, 10 µM, compound concentration 10 uM, replicate 1
[8] = 24 h, 10 µM, compound concentration 10 uM, replicate 2
[9] = 48 h, 1 µM, compound concentration 1 uM, replicate 1
[10] = 48 h, 1 µM, compound concentration 1 uM, replicate 2
[11] = 48 h, 10 µM, compound concentration 10 uM, replicate 1
[12] = 48 h, 10 µM, compound concentration 10 uM, replicate 2

Cc1cccc(CN2CCN(C(c3ccccc3)c3ccc(Cl)cc3)CC2)c1.Cl.Cl (stereo not given)
Population Apoptotic (%) [1]: 64% | Population Fragmented Nuclei (%) [1]: 22% | Population Healthy Nuclei (%) [1]: 48% | Population Hoechst High Intensity Objects (%) [1]: 22% | Population Membrane Permeable-Phenotype (%) [1]: 34% | Population Mitochondria Different-Phenotype (%) [1]: 8% | Population Mitotic Cells (%) [1]: 35% | Population Normal (%) [1]: 77% | Population Pyknosed Nuclei (%) [1]: 29% | Population Tubulin-Different-Phenotype (%) [1]: 44% | Total Cell Count [1]: 134 | Population Apoptotic (%) [2]: 0% | Population Fragmented Nuclei (%) [2]: 16% | Population Healthy Nuclei (%) [2]: 79% | Population Hoechst High Intensity Objects (%) [2]: 8% | Population Membrane Permeable-Phenotype (%) [2]: 4% | Population Mitochondria Different-Phenotype (%) [2]: 26% | Population Mitotic Cells (%) [2]: 100% | Population Normal (%) [2]: 91% | Population Pyknosed Nuclei (%) [2]: 3% | Population Tubulin-Different-Phenotype (%) [2]: 23% | Total Cell Count [2]: 48 | Population Apoptotic (%) [3]: 61% | Population Fragmented Nuclei (%) [3]: 26% | Population Healthy Nuclei (%) [3]: 38% | Population Hoechst High Intensity Objects (%) [3]: 11% | Population Membrane Permeable-Phenotype (%) [3]: 15% | Population Mitochondria Different-Phenotype (%) [3]: 45% | Population Mitotic Cells (%) [3]: 38% | Population Normal (%) [3]: 88% | Population Pyknosed Nuclei (%) [3]: 34% | Population Tubulin-Different-Phenotype (%) [3]: 90% | Total Cell Count [3]: 127 | Population Apoptotic (%) [4]: 50% | Population Fragmented Nuclei (%) [4]: 14% | Population Healthy Nuclei (%) [4]: 72% | Population Hoechst High Intensity Objects (%) [4]: 6% | Population Membrane Permeable-Phenotype (%) [4]: 6% | Population Mitochondria Different-Phenotype (%) [4]: 61% | Population Mitotic Cells (%) [4]: 50% | Population Normal (%) [4]: 93% | Population Pyknosed Nuclei (%) [4]: 13% | Population Tubulin-Different-Phenotype (%) [4]: 47% | Total Cell Count [4]: 58 | Population Apoptotic (%) [5]: 75% | Population Fragmented Nuclei (%) [5]: 21% | Population Healthy Nuclei (%) [5]: 56% | Population Hoechst High Intensity Objects (%) [5]: 26% | Population Membrane Permeable-Phenotype (%) [5]: 34% | Population Mitochondria Different-Phenotype (%) [5]: 5% | Population Mitotic Cells (%) [5]: 25% | Population Normal (%) [5]: 73% | Population Pyknosed Nuclei (%) [5]: 21% | Population Tubulin-Different-Phenotype (%) [5]: 40% | Total Cell Count [5]: 125 | Population Apoptotic (%) [6]: 80% | Population Fragmented Nuclei (%) [6]: 18% | Population Healthy Nuclei (%) [6]: 73% | Population Hoechst High Intensity Objects (%) [6]: 10% | Population Membrane Permeable-Phenotype (%) [6]: 11% | Population Mitochondria Different-Phenotype (%) [6]: 13% | Population Mitotic Cells (%) [6]: 20% | Population Normal (%) [6]: 89% | Population Pyknosed Nuclei (%) [6]: 8% | Population Tubulin-Different-Phenotype (%) [6]: 22% | Total Cell Count [6]: 47 | Population Apoptotic (%) [7]: 66% | Population Fragmented Nuclei (%) [7]: 29% | Population Healthy Nuclei (%) [7]: 44% | Population Hoechst High Intensity Objects (%) [7]: 14% | Population Membrane Permeable-Phenotype (%) [7]: 16% | Population Mitochondria Different-Phenotype (%) [7]: 40% | Population Mitotic Cells (%) [7]: 33% | Population Normal (%) [7]: 85% | Population Pyknosed Nuclei (%) [7]: 26% | Population Tubulin-Different-Phenotype (%) [7]: 86% | Total Cell Count [7]: 132 | Population Apoptotic (%) [8]: 11% | Population Fragmented Nuclei (%) [8]: 10% | Population Healthy Nuclei (%) [8]: 77% | Population Hoechst High Intensity Objects (%) [8]: 5% | Population Membrane Permeable-Phenotype (%) [8]: 5% | Population Mitochondria Different-Phenotype (%) [8]: 63% | Population Mitotic Cells (%) [8]: 88% | Population Normal (%) [8]: 94% | Population Pyknosed Nuclei (%) [8]: 12% | Population Tubulin-Different-Phenotype (%) [8]: 45% | Total Cell Count [8]: 67 | Population Apoptotic (%) [9]: 66% | Population Fragmented Nuclei (%) [9]: 30% | Population Healthy Nuclei (%) [9]: 58% | Population Hoechst High Intensity Objects (%) [9]: 18% | Population Membrane Permeable-Phenotype (%) [9]: 20% | Population Mitochondria Different-Phenotype (%) [9]: 3% | Population Mitotic Cells (%) [9]: 33% | Population Normal (%) [9]: 81% | Population Pyknosed Nuclei (%) [9]: 10% | Population Tubulin-Different-Phenotype (%) [9]: 30% | Total Cell Count [9]: 136 | Population Apoptotic (%) [10]: 87% | Population Fragmented Nuclei (%) [10]: 24% | Population Healthy Nuclei (%) [10]: 68% | Population Hoechst High Intensity Objects (%) [10]: 9% | Population Membrane Permeable-Phenotype (%) [10]: 6% | Population Mitochondria Different-Phenotype (%) [10]: 7% | Population Mitotic Cells (%) [10]: 12% | Population Normal (%) [10]: 90% | Population Pyknosed Nuclei (%) [10]: 7% | Population Tubulin-Different-Phenotype (%) [10]: 44% | Total Cell Count [10]: 124 | Population Apoptotic (%) [11]: 57% | Population Fragmented Nuclei (%) [11]: 39% | Population Healthy Nuclei (%) [11]: 54% | Population Hoechst High Intensity Objects (%) [11]: 12% | Population Membrane Permeable-Phenotype (%) [11]: 16% | Population Mitochondria Different-Phenotype (%) [11]: 25% | Population Mitotic Cells (%) [11]: 42% | Population Normal (%) [11]: 87% | Population Pyknosed Nuclei (%) [11]: 6% | Population Tubulin-Different-Phenotype (%) [11]: 79% | Total Cell Count [11]: 124 | Population Apoptotic (%) [12]: 50% | Population Fragmented Nuclei (%) [12]: 42% | Population Healthy Nuclei (%) [12]: 52% | Population Membrane Permeable-Phenotype (%) [12]: 9% | Population Mitochondria Different-Phenotype (%) [12]: 34% | Population Mitotic Cells (%) [12]: 50% | Population Pyknosed Nuclei (%) [12]: 5% | Population Tubulin-Different-Phenotype (%) [12]: 88% | Total Cell Count [12]: 133
